# Bioassay records as filed in PubChem BioAssay.
# Rows were chosen to be rich in hits. Some 5.5% of all compounds tested hit in one or more screens of this group.
# STAT1 activator: increases IFN-gamma driven STAT1 reporter signal. NIH 3T3 STAT1-luciferase reporter, luminescence; 100% = IFN-gamma alone, no compound. activation (% of control), % at 5.5 µM. 2.6% of 200,000 active. AID 932;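 active means activation above the screen-wide mean activation plus 3 SD, cut at about 130% in these data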;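 further: raw ratio to IFN-gamma control signal so 100% means no change and 0% no light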
# HSV replic up: increases HSV replication in cells; AID 1956; 0.005% of 220,000 active; maximum fold increase; HSV replication augmentation in cells, fold increase; in the data active means maximum fold increase above about 1.5; inconclusive means no clear call, values can overlap the other calls; tested in PC3 cells
# Cl transport mod: modulators of human KCC2 chloride dependent transport; KCC2 cells, thallium flux FluoZin-2 fluorescence; B-score of Tl+ flux slope (higher = more flux/activation; lower = inhibition) at 10 µM; AID 1456; Q9H2X9; 2.2% of 190,000 active;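 active means thallium flux slope and its plate-corrected score both differing from the plate sample mean at a set confidence after two filtering rounds, in either direction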;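 further: slope of fluorescence scaled to starting intensity during 10 to 20 s after thallium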
# Target sequence (Q9H2X9 whole entry, looked up): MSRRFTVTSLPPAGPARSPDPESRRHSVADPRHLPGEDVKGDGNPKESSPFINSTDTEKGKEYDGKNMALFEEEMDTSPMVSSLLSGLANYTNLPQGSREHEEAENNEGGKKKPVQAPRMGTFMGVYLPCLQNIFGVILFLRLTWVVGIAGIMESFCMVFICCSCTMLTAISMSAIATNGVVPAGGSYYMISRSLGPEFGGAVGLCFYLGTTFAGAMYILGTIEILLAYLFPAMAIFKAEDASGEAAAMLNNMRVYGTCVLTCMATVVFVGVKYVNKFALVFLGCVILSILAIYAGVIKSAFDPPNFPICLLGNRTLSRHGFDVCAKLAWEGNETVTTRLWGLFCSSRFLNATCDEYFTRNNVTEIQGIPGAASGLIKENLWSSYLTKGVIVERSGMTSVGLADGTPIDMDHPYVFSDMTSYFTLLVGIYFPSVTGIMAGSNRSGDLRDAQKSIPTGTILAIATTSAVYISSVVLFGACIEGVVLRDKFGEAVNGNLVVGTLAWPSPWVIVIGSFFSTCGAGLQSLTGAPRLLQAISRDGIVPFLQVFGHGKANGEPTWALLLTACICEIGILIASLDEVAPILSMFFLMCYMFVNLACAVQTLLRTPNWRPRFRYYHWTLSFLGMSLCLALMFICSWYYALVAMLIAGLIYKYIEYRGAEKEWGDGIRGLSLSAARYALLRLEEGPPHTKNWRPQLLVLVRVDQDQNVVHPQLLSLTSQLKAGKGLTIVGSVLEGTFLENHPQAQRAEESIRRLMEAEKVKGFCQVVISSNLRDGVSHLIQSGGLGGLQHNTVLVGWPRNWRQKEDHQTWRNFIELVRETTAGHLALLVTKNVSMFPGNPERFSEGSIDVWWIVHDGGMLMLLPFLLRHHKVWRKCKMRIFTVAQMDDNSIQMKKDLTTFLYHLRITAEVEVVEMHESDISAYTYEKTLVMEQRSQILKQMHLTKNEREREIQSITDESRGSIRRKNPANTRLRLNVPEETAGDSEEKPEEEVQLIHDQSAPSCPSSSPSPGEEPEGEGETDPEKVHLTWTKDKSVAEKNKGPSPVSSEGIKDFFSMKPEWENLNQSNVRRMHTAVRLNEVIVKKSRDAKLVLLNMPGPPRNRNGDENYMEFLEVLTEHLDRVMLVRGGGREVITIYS
# STAT1 blocker: STAT1 signaling inhibition; NIH 3T3 STAT1-luciferase reporter, IFN-gamma, luminescence; inhibition, % at 5.5 µM; 0.35% of 200,000 active; AID 920;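 active means inhibition above a set limit, the mean inhibition across all tested compounds plus 3 SD, cut at about 34% in these data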;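 further: 0% = IFN-gamma with DMSO and 100% = IFN-gamma with 300 µM nifuroxazide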
# STAT3 act: increases IL-6 driven STAT3 reporter signal. U3A cells, IL-6 STAT3-luciferase reporter, luminescence; 100% = signal with IL-6 EC80 alone. activation (% of control), % at 5.6 µM. 0.91% of 190,000 active. AID 871;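 active means activation above the screen-wide mean of compound activation plus 3 SD, cut at about 130% in these data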;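 further: 0% = background luminescence of wells with medium and substrate only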
#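 Material: human U3A cells carrying STAT3-luciferase construct. Measured by: reporter luminescence signal. Timing: compound 1 h, then IL-6 6 h at 37 °C.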
# STAT3 blocker: reduces IL-6 driven STAT3 reporter signal. U3A cells, IL-6 STAT3-luciferase reporter, luminescence; host cell line lacks STAT1. AID 862. 0.89% of 190,000 active. inhibition, % at 5.5 µM;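 active means inhibition above the mean inhibition across all screened compounds plus 3 SD, cut at about 44% in these data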;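 further: 0% = DMSO only wells and 100% = 100 µM nifuroxazide control wells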
# KCC2 secondary: KCC2 (human) modulation, secondary assay; shares compounds with Cl transport mod; 15% of 3,700 active; HEK293-KCC2, thallium flux, FluoZin2 fluorescence; hits give high values; normalised thallium flux (F/F0 slope) at 10 µM; AID 1713;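 active means thallium flux slope above the same plate's solvent-only control mean plus 3 SD; inconclusive means the two replicate wells disagree; inactive means no significant difference from solvent-only control wells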
# KCC2 bumet counter: bumetanide-insensitive thallium flux in KCC2 cells with ouabain, counter-screen; shares compounds with Cl transport mod; HEK293-KCC2 + bumetanide/ouabain, thallium flux FluoZin2; hits give high values; 49% of 3,700 active; normalized thallium flux at 10 µM; AID 1714;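 active means thallium entry rate above the same plate's blocked-transporter control wells by more than 3 SD; inconclusive means the two repeat wells disagree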;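 further: raw slope of fluorescence over initial fluorescence between 10 and 20 s after thallium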
# KCC2 secondary2: confirmation of human KCC2 transport modulators. shares compounds with Cl transport mod. HEK293-KCC2, thallium flux FluoZin2 fluorescence; actives lie on both sides; F/F0 rise rate, 10–20 s post-thallium. normalized thallium flux at 10 µM. 23% of 3,700 active. AID 1715;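 active means thallium flux slope more than 3 SD above or below the plate's solvent-only control mean, mostly below; inconclusive means the two repeat wells disagreed; inactive means no significant shift from solvent-only controls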;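 further: raw slope with 0.1% DMSO as baseline and bumetanide as block control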
# HEK counter1: parental HEK flux effect, counter-screen; shares compounds with Cl transport mod; HEK293 parental cells, thallium flux FluoZin2, ouabain; baseline-ratio fluorescence slope, 10–20 s after thallium; thallium flux rate (normalised fluorescence) at 10 µM; 46% of 3,700 active;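 active means thallium flux rate significantly above the same plate's solvent-only control wells, beyond their mean plus 3 SD; inconclusive means the two replicate wells gave conflicting results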
# KCC2 ouabain: modulates human KCC2 on retest with ouabain. raw Tl+ flux slope (below DMSO = inhibition, above = activation) at 10 µM. 48% of 3,700 active. AID 1717. HEK293-KCC2, thallium flux FluoZin2 fluorescence; bidirectional: low = inhibitor, high = activator. shares compounds with Cl transport mod;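 active means thallium flux slope beyond 3 SD from same-plate DMSO control mean in most replicates, usually higher, sometimes lower; inconclusive means repeat tests gave conflicting results; inactive means no significant difference from controls in most replicates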;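 further: slope of initial-normalized fluorescence between seconds 10 and 20 after thallium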
# HEK counter2: counter-screen for KCC2 modulators: effect in parental HEK293 cells; shares compounds with Cl transport mod; thallium flux FluoZin-2 fluorescence slope; thallium flux slope at 10 µM; 33% of 3,700 active; AID 1718;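 active means thallium flux slope above the same plate's solvent-control mean plus 3 SD in both duplicate wells; inconclusive means duplicate wells that disagreed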;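 further: run without ouabain in cells lacking the KCC2 cotransporter; slope of fluorescence scaled to its starting value between 10 and 20 s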
# * hit, by the source's call; i = inactive; ? = inconclusive; . = not tested or not shown.
SMILES,STAT1 activator,HSV replic up,Cl transport mod,STAT1 blocker,STAT3 act,STAT3 blocker,KCC2 secondary,KCC2 bumet counter,KCC2 secondary2,HEK counter1,KCC2 ouabain,HEK counter2
CC(OC(=O)c1ccccc1NCc1ccco1)C(=O)Nc1ncc(Cl)cc1Cl (centres undefined),92.6,i,-3.02*,9.2,103.5,0.2,0.00885,0.00578,0.0295,0.00641,?,?
O=C(O)CCCCCn1c(O)c(C=C2N=c3ccccc3=N2)sc1=S,102.1,i,-2.52,-2.4,102.7,-3.1,.,.,.,.,.,.
C/C(=C\C(=O)c1ccncc1)Nc1ccccc1O,98.4,i,19.4*,1.7,82.5,28.7,0.0147*,0.0243*,0.032,0.0111*,0.0288,0.0115*
Cc1ccc(N2C(=O)c3ccccc3C2=O)cc1,.,i,0.769,.,.,.,.,.,.,.,.,.
CCCCNC(=S)N/N=C/C1=CCC2CC1C2(C)C (centres undefined),102.4,i,2.7,-2.7,115.0,-13.2,.,.,.,.,.,.
O=C(N/N=C/c1ccc(OC(F)F)cc1OC(F)F)NC1CCCCC1,99.6,i,-0.572,-0.3,102.8,-1.0,.,.,.,.,.,.
Oc1ccccc1/C=N/NC(=S)NC1CC2CCC1C2 (centres undefined),.,i,14.8*,.,.,.,0.00974,0.0371*,0.0283,0.0158*,0.0304*,?
O=C(NC(=S)Nc1cc(S(=O)(=O)N2CCOCC2)ccc1O)c1ccco1,105.2,i,0.0516,-4.8,102.0,-1.8,.,.,.,.,.,.
CCn1c(NC(=O)c2cccs2)c(-c2cccs2)c(=O)c2ccccc21,109.0,i,.,-9.8,103.6,-0.6,.,.,.,.,.,.
Cc1cccc(OCc2n[nH]c(=S)n2-c2ccccc2)c1,95.5,i,0.0885,3.9,106.6,0.0,.,.,.,.,.,.
O=[N+]([O-])c1ccc2nc(/C=C/c3ccc(Cl)cc3)[nH]c2c1,82.9,i,-4.48*,18.6,86.0,19.9,0.00696,0.00524,0.0293,0.00775,?,0.00989
Cc1ccc(N=c2c([N+](=O)[O-])nn(-c3ccccc3)n2O)c(C)c1,110.3,i,0.86,-11.2,97.8,2.8,.,.,.,.,.,.
O=c1[nH]c(=O)n(C2CCCO2)cc1F (centres undefined),110.4,i,7.51*,-11.4,99.8,2.6,0.0109,0.00642,0.0368,0.00391,0.0206,0.0118
O=C1C2Sc3[nH]c(=O)sc3C(c3ccccc3)C2C(=O)N1c1ccccc1 (centres undefined),93.7,i,-11.5*,6.9,107.1,-3.4,?,0.00517,0.0174*,0.00869,?,0.0115
O=C(NC(=S)Nc1ccc2c(c1)OCCO2)c1cccc2ccccc12,106.4,i,11.4*,-7.1,108.6,-6.0,?,0.0862*,0.0353,0.0345*,0.0566*,0.0157*
CC(=O)c1c(C)nc(Nc2nc3ccccc3s2)nc1C,.,i,1.25,.,.,.,.,.,.,.,.,.
COc1cc(NC(=O)CSc2nccc(=O)[nH]2)c(C)cc1[N+](=O)[O-],103.3,i,-3.42*,-5.0,104.8,2.4,0.00673,0.00461,0.0299,0.007,0.0181,0.00976
O=C(CSc1nc2cc(C(F)(F)F)ccc2n1Cc1ccccc1)NC1CCS(=O)(=O)C1 (centres undefined),105.5,i,5.19*,-6.2,105.2,-3.6,0.00737,0.00775*,0.0307,0.0112*,0.0201,?
C/C(=N\Nc1ccc(S(=O)(=O)N2CCOCC2)cc1[N+](=O)[O-])C(C)C,101.6,i,0.606,-4.3,104.3,-3.8,.,.,.,.,.,.
O=C1c2cccnc2C(Nc2ccc(F)c(Cl)c2)N1Cc1cccs1 (centres undefined),85.9,i,-1.36,14.1,108.6,-8.8,.,.,.,.,.,.
COc1ccc(N(CC(=O)Nc2ccccc2C(=O)O)S(=O)(=O)c2ccc(C)c([N+](=O)[O-])c2)cc1,104.3,i,-1.35,-6.0,99.2,8.7,.,.,.,.,.,.
O=C(NC(=S)Nc1nc(-c2cccc([N+](=O)[O-])c2)cs1)c1cc(Cl)ccc1Cl,107.0,i,6.07*,-9.8,90.1,14.7,0.00966,0.0106*,0.0316,0.00881*,0.027*,0.0104*
COc1ccccc1C(=O)C1CCCN(C(=O)c2snnc2C)C1 (centres undefined),93.7,i,-0.113,5.4,94.3,10.8,.,.,.,.,.,.
CCOc1ccc(CNn2nnnc2N)cc1,93.0,i,.,9.2,94.8,6.1,.,.,.,.,.,.
COCCN(C(=O)CSc1nc2ccccc2c(=O)n1CC(C)C)c1c(N)n(Cc2ccccc2)c(=O)[nH]c1=O,93.9,i,13.4*,4.6,106.2,1.9,0.0118*,0.0539*,0.0375,0.024*,0.05*,0.016*
SMILES,STAT1 activator,HSV replic up,Cl transport mod,STAT1 blocker,STAT3 act,STAT3 blocker,KCC2 secondary,KCC2 bumet counter,KCC2 secondary2,HEK counter1,KCC2 ouabain,HEK counter2
COc1ccc(OC)c(/C=C2/Sc3ccccc3C2=O)c1,90.9,i,1.46,8.3,97.9,6.8,.,.,.,.,.,.
CCn1c(COc2ccc(C)cc2)nnc1SCC(=O)NNC(=O)c1ccc(OC)cc1,94.7,i,2.46,6.0,96.7,3.2,.,.,.,.,.,.
CCOc1ccccc1CNC(=O)C1CCN(c2nc3ccccc3o2)CC1,97.7,.,.,2.5,96.2,9.6,0.0171,?,?,0.00696,0.0143,0.00966
Cc1nn(CCCC(=O)N2CCc3ccccc3C2)c(=O)c2cc3sccc3n12,99.7,.,-6.5*,0.3,100.1,4.7,0.00583,0.00508,?,?,0.0119*,0.011
CCOC(=O)c1cnn(-c2cc(C)cc(C)c2)c1N,93.5,i,-0.518,3.9,98.3,6.7,.,.,.,.,.,.
Cc1ccc(S(=O)(=O)NCc2csc(-c3cccs3)n2)cc1,.,i,-2.12*,.,.,.,0.0054,0.00354,0.0224*,0.0063,0.012*,?
O=C(NNc1nc(-c2ccccc2)cs1)c1ccco1,106.8,i,-6.16*,-7.7,103.3,-1.5,?,?,0.019*,?,0.0123*,0.0104
O=C(NC(=S)Nc1ccccc1[N+](=O)[O-])c1ccccc1Cl,.,i,18.7*,.,.,.,?,0.0336*,0.035,0.019*,0.0297*,0.0133*
CC(C)(C)NC(=O)C(=O)NNC(=O)c1cccc(F)c1,109.4,i,20.8*,-9.8,99.9,6.2,0.006,0.0254*,0.0385*,0.0238*,0.0319*,0.0255*
